# Sampled rows, rich in hits. Any-hit rate of the full collection: about 4.7%.
# NR3A LBD binder: modulators (binders) of human NR3A ligand-binding domain | NR3A LBD differential scanning fluorimetry, Tm shift; 0% = protein alone, 100% = glycine-bound protein | Tm shift relative to glycine control, % at 25 µM | AID 1259313 | 340,000 compounds, 2.5% hits;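 active means melting temperature shift of at least 10% of the positive control shift, at one fixed dose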
# MT1-MMP act inh: inhibitors of human MT1-MMP activation | HT1080 RFP-PRO-GFP cells, GFP/RFP ratio fluorescence, overnight; percent of plate control window, DMSO zero | GFP/RFP ratio change, % at 20 µM | 360,000 compounds, 0.061% hits;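 active means GFP/RFP ratio change of at least 30% with cell ATP level not reduced by more than half and red fluorescence within 50% of control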
#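 Assay system: HT1080 RFP-PRO-GFP cells | Dosing: 20 µM single dose, 1% DMSO | Incubation: Cells overnight before dosing, compound overnight, 37 °C, 5% CO2 | Evaluation: GFP/RFP fluorescence ratio | Control set: DMSO-only wells and HT1080 RFP-L50D-GFP cell wells as references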
# MPTP block: inhibitors of mitochondrial permeability transition pore; inhibition, % at 10 µM; isolated mouse mitochondria, Ca2+ swelling absorbance, 30 min; 360,000 compounds, 1.4% hits;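 active means inhibition of 50% or more, scaled per plate between neutral and stimulator controls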
# SKN-1 block: inhibitors of C. elegans SKN-1; C. elegans VP596 Pgst-4::GFP/RFP ratio, acrylamide-induced, 24 h; inhibition, % at 21.8 µM; 360,000 compounds, 0.49% hits;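 active means interference check ratio from 0.5 to 1.5 plus GFP to RFP signal ratio inhibition reaching or exceeding a fixed threshold, cut at about 30% in these data, passing the limit was not always enough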
# ADAM10 inh: ADAM10 inhibition, QFRET primary screen | inhibition, % at 7 µM | recombinant ADAM10, EDANS/DABCYL FRET peptide cleavage, 3 h | 370,000 compounds, 0.62% hits;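 active means inhibition above a per-campaign cutoff equal to the mean of compounds falling between control-based bounds plus 3 SD, cut at about 20% in these data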
# Target sequence (O14672 214-748 limits assumed): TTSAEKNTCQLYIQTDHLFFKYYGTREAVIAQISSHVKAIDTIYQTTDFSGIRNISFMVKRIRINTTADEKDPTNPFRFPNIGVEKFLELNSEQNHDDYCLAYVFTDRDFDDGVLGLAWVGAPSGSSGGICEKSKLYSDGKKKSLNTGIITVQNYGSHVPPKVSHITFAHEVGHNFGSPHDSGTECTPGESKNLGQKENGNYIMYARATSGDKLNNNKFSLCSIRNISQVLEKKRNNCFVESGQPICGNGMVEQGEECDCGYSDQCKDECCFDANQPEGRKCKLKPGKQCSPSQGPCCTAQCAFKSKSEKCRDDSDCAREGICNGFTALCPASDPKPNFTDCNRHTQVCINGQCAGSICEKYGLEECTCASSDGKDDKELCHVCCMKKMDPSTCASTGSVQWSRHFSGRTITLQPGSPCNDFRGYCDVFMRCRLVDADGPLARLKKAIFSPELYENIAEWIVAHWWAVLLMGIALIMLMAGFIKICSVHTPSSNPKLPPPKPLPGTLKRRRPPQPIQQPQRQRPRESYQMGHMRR
# ADAM17 inh: inhibitors of human ADAM17; 370,000 compounds, 0.83% hits; P78536; inhibition, % at 6.95 µM; recombinant ADAM17, EDANS/DABCYL FRET peptide cleavage;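 active means inhibition above the mean of compounds lying between control limits plus 3 SD, set per campaign, cut at about 8.5% in these data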
# MPTP counter: Rhodamine 123 counter-screen of mitochondrial pore hits. shares compounds with MPTP block. isolated mitochondria, membrane potential, Rhodamine 123 fluorescence. inhibition, % at 10 µM. 5,000 compounds, 78% hits. AID 624504; in the data active means inhibition above about 22%
# A number is an active result; 0 = inactive; - = no result shown.
SMILES,NR3A LBD binder,MT1-MMP act inh,MPTP block,SKN-1 block,ADAM10 inh,ADAM17 inh,MPTP counter
N/C(=N\C(=O)OCc1ccccc1)N(Cc1ccccc1)C(C#CC1=CCCCC1)Cc1ccccc1 (configuration not stated),-,-,-,-,0,0,-
CCc1nc(SCC(=O)Nc2cc(C)ccc2OC)c2c(C)c(C)sc2n1,0,0,0,0,0,0,-
COc1ccc(Cn2c(C)c(C)c(C#N)c2NC(=O)Nc2cccc(Cl)c2)cc1,0,0,73.7,0,0,0,70.4
O=C(N=c1ccn(-c2nc3ccccc3nc2NS(=O)(=O)c2ccc(Cl)cc2)cc1)c1cccs1,0,0,0,0,0,0,-
CCN1CCN(C(=O)CCCCCn2c(=O)[nH]c3cc(C(=O)OC)ccc3c2=O)CC1,0,0,0,0,0,0,-
COc1ccc(Cn2c(C)c(C)c(C#N)c2NC(=O)Nc2ccc(Cl)cc2)cc1,0,0,93.5,0,0,0,77.5
COc1ccc(NC(=O)CN(C)C(=O)c2sc3cc(Cl)ccc3c2Cl)cc1,0,0,0,0,0,0,-
Cc1oc(S(=O)(=O)N2CCCCC2)cc1NC(=O)Nc1ccc(F)cc1,0,0,77,0,0,0,87
Oc1ccccc1N=N/C(=N/Nc1ccccc1O)c1ccccc1,0,0,0,0,0,0,-
CC(C)(C)c1ccc(NC(=O)C(=O)C2C(=O)Nc3ccccc32)cc1 (configuration not stated),0,0,0,0,0,0,-
CC(C)(C)C(=O)N1CCN(c2ccnc3cc(Cl)ccc23)CC1,0,0,0,0,0,0,-
COc1ccc(OCCOc2ccc(S(=O)(=O)N3CCCC3)cc2[N+](=O)[O-])cc1,0,0,0,0,0,0,-
O=C(Nc1cccc([N+](=O)[O-])c1)Nc1cccc([N+](=O)[O-])c1,26,0,91,0,0,0,78
O=C1CCCC[C@@H](O)[C@H](O)C[C@H](c2ccccc2)O1,-,0,0,0,0,0,-
COc1cc(/C=N/Nc2nc(Nc3ccccc3)nc(-n3nc(C)cc3C)n2)cc(OC)c1OC,0,0,0,0,0,0,-
COc1ccc(Cl)cc1NC(=O)c1cc(C2CC2)on1,-,-,-,-,0,0,-
O=C(Nc1ccc(S(=O)(=O)N2CCOCC2)cc1)c1cc(-c2cc(Cl)ccc2O)n[nH]1,36,0,75,0,27,0,61
COc1ccc(NC(=S)NCCN2CCOCC2)cc1,0,0,0,0,0,0,-
Cc1ccc(CNC(=O)CS(=O)Cc2nc(-c3ccccc3Cl)oc2C)cc1 (configuration not stated),0,0,0,0,0,0,-
CCN1CCN(CCCNC(=O)c2cc3c(s2)-c2ccccc2OC3)CC1,0,0,0,0,0,0,-
O=C(N/N=C/c1cccc(Oc2ccccc2)c1)c1cccc(Br)c1,0,0,67,0,0,0,75
C[C@H](O)[C@@H]1C(=O)N2CCc3c([nH]c4c(-c5ccccc5)cccc34)[C@@H]2C[C@@H]1N(C)C(=O)Nc1ccccc1,-,-,-,-,0,0,-
O=C(c1c[nH]c(C(=O)N2CCN(Cc3ccccc3)CC2)c1)C1CCCCC1,0,0,0,0,0,0,-
O=C(NCC1CCCO1)c1ccc2c(c1)N(Cc1ccc(F)cc1)CCS2 (configuration not stated),0,0,0,0,0,0,-
COCC(C)N=C1NN=C(c2cc(C)n(Cc3ccccc3Cl)c2C)CS1 (configuration not stated),0,0,78.9,0,0,0,83.2
SMILES,NR3A LBD binder,MT1-MMP act inh,MPTP block,SKN-1 block,ADAM10 inh,ADAM17 inh,MPTP counter
COc1cccc(C(=O)Nc2nnc(S(=O)(=O)N(C)Cc3ccc(F)cc3)s2)c1,0,0,56,0,0,0,80
COc1ccccc1CNc1nc(NCc2ccc3occc3c2)c2sccc2n1,-,0,71.7,0,0,0,99.5
Cc1sc2nc(SCC(=O)N3CC(C)OC(C)C3)n(C)c(=O)c2c1C (configuration not stated),0,0,0,0,0,0,-
Cn1c(=O)c2c(ncn2CC(=O)Nc2cccc(S(=O)(=O)Nc3ccccc3F)c2)n(C)c1=O,0,0,0,0,0,0,-
O=C(Nc1ccc(OC(F)(F)F)cc1)N1CCN(c2ccnc3cc(Cl)ccc23)CC1,0,0,96,0,0,0,81
Cc1cccc(NC(=O)c2cc([N+](=O)[O-])ccc2N2CCOCC2)c1C,-,0,0,0,0,0,-
CCn1c(SCC(=O)Nc2nc(C)c(C)s2)nnc1-c1cccnc1,0,0,0,0,0,0,-
CN(CC(=O)Nc1cccc(F)c1)CC(=O)Nc1ccccc1[N+](=O)[O-],0,0,78,0,0,0,51
CCCNC(=S)Nc1cccc(C(F)(F)F)c1,0,0,0,0,0,0,-
CCS(=O)(=O)N1CCN(c2ncnc3sc(C)c(C)c23)CC1,0,0,0,0,0,0,-
Cc1ccc(C(=O)N/N=C(/CC(=O)c2cccs2)C(F)(F)F)cc1,0,0,55,0,0,0,82
CCc1nc2ccc(C(=O)Nc3ccc(C(N)=O)cc3)cn2c1N(C)CCC(C)C,-,0,0,0,0,0,-
C(#Cc1ccccc1)C[N+]1(CC#Cc2cccc3ccccc23)CCOCC1,0,0,0,0,0,0,-
COc1ccc2cc1Oc1ccc(cc1)C[C@H]1c3c(cc(OC)c4c3Oc3c(ccc5c3[C@H](C2)N(C)CC5)O4)CCN1C,0,0,90,0,-,-,0
Cc1nc(N)nc(N)c1/C=C/C(C)(C)c1ccc(Cl)cc1,0,0,97,0,0,0,91
O=C(COC(=O)c1ccccc1)NCc1ccco1,0,0,0,0,0,0,-
CC/C(=C/c1sc2ccc(C)cc2[n+]1CCCS(=O)(=O)[O-])SC,0,-,-,-,0,0,-
CN(C)CCCN1c2ccccc2CCc2ccc(Cl)cc21,0,-,80,0,0,0,0
CCCNC(=S)N1CCN(c2nc(-c3ccc(C)cc3)cs2)CC1,11.9,0,99.0,0,0,0,80.6
Cn1ncc(N=Cc2ccccc2[N+](=O)[O-])c1C(N)=O,0,0,0,0,0,0,-
COc1ccc(OCCCC(=O)OCC(=O)Nc2ncc(Cl)cc2Cl)cc1,0,0,0,0,0,0,-
CCOC(=O)c1ccc(N/N=C/c2cc(Br)cc([N+](=O)[O-])c2O)cc1,19,0,74,0,0,0,21
O=C(NNc1ccc([N+](=O)[O-])cc1[N+](=O)[O-])C1C2CCCCC21 (configuration not stated),0,0,0,0,0,0,-
Cc1sc2ccccc2c1CNC[C@H]1O[C@@H](n2cnc(C(N)=O)n2)[C@H](O)[C@@H]1O,0,0,0,0,0,0,-
O=C(COc1cccc(C(F)(F)F)c1)Nc1ccc2[nH]ncc2c1,18,0,0,0,0,0,-
O=C(Nc1cccc(Br)c1)c1ccc(Cl)c(S(=O)(=O)N2CCOCC2)c1,0,0,54,0,0,0,75
COc1cc(CNCCO)cc(Cl)c1OCc1ccc(Cl)cc1Cl,0,0,97,0,0,0,0
O=C(Nc1cccc(S(=O)(=O)Nc2ccccc2Cl)c1)c1ccc(Cl)nc1,0,0,62,0,0,0,56

# Bioassay records as filed in PubChem.
